# Shown are actives, neighbours in structure and some others; about 4.1% of the full set was active somewhere.
# Mdm2 MdmX PPI: disrupts the human Mdm2-MdmX interaction; O15151+Q00987; SaOS-2 split-luciferase Mdm2/MdmX complementation, luminescence; inhibition, % at 8 µM; 330,000 tested, 3% active; AID 485346;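 active means inhibition of at least 50% at 8 µM in the primary screen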
# Apaf-1 inh: inhibitors of human Apaf-1 apoptosome; O14727; reconstituted apoptosome caspase-3 activity, DEVD-Rh110 fluorescence; inhibition, % at 20 µM; 330,000 tested, 0.71% active; AID 489030; active means inhibition of at least 40% at 20 µM
# Target sequence (O14727 whole entry, looked up): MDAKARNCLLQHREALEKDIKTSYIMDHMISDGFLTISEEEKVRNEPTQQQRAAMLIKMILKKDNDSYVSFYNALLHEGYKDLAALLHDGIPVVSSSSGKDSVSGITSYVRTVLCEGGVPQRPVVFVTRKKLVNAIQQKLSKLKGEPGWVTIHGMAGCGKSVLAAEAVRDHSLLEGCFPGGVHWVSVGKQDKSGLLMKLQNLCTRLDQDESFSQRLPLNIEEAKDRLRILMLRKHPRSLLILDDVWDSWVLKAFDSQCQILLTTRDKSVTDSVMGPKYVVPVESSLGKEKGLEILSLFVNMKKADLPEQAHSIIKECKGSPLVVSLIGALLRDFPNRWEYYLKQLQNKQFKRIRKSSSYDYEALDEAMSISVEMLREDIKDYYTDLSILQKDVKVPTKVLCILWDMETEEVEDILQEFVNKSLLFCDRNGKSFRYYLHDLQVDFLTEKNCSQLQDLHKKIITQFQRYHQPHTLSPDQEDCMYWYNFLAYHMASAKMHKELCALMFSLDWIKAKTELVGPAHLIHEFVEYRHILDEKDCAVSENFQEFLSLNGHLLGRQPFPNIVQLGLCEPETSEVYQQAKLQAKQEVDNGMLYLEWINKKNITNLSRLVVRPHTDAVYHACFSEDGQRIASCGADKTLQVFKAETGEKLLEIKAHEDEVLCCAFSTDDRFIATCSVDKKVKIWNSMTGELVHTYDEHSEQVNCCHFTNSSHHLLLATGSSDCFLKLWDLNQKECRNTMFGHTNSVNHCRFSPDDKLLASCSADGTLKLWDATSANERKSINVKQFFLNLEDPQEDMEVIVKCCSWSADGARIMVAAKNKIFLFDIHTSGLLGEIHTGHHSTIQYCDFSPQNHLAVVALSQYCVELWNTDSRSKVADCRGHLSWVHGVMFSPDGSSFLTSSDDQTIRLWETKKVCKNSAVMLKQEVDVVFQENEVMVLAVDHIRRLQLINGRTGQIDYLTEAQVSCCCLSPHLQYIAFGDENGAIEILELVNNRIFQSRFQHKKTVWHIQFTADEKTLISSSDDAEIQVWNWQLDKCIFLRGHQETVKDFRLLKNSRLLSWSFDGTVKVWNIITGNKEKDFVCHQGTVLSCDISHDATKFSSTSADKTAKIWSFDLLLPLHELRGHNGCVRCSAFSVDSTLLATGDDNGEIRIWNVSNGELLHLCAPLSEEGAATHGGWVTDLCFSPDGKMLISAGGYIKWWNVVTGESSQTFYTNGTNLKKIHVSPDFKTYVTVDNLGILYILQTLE
#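 System – cell-free apoptosome with Apaf-1, procaspase-3 and caspase-9 · Buffer or medium – pH 7.5 Hepes buffer with CHAPS, BSA, DTT · Also added – cytochrome c with DEVD-Rh110 · Times – 30 min compound preincubation, 50 min activation, room temperature · Technique – Rh110 fluorescence intensity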
# CHOP UPR activ: apoptotic UPR (CHOP) activation | 330,000 tested, 0.34% active | activation, % at 10 µM | CHO-CHOP luciferase reporter, luminescence; percent of tunicamycin response over DMSO baseline;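 active means at 10 µM dose, activation of 40% or more, normalized to positive control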
#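 System: CHO-CHOP luciferase reporter cell line | Buffer or medium: F12 medium containing 10% fetal bovine serum | Doses: One dose, 10 µM in 0.5% DMSO | Times: 6 h compound exposure at 37 °C after overnight seeding | Signal: Luciferase luminescence | Read-out: % activation vs tunicamycin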
# UBC13 polyUb: human UBC13 polyubiquitination inhibition | inhibition, % at 20 µM | 330,000 tested, 0.47% active | UBC13 polyubiquitin chain formation, TR-FRET | P61088 | AID 485273; in the data active means inhibition above about 45%, passing the limit was not always enough
# XBP1 UPR activ: activators of adaptive arm of unfolded protein response (XBP1). AID 463104. 330,000 tested, 0.33% active. CHO-XBP1 luciferase reporter, IRE1-XBP1 UPR activation, luminescence; percent of tunicamycin response, DMSO as zero. activation, % at 20 µM;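 active means versus positive control, 20 µM dose yields 30% or more activation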
#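 Material: CHO cell line with stable XBP1 luciferase reporter; schedule: 16-18 h cell attachment at 37 °C, then 6 h compound exposure; signal: glow luminescence from Steady-Glo reagent; medium: serum-containing F12 medium, 10% FBS; benchmarks: tunicamycin 10 µg/mL and vehicle-only wells; read-out: percent activation relative to tunicamycin reference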
# Apaf-1 inh conf: confirmation of Apaf-1 inhibitors | shares compounds with Apaf-1 inh | reconstituted apoptosome, caspase-3 DEVD-Rh110 fluorescence | inhibition, % at 20 µM | 1,800 tested, 25% active;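 active means mean inhibition of at least 40% at 20 µM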
# Rh110 quench: Rh110 signal interference in Apaf-1 inhibitor counter-screen | shares compounds with Apaf-1 inh | Rh110 fluorescence interference, quenched caspase reaction | activation (fluorescence interference), % at 20 µM | 1,800 tested, under 10 active | AID 504615;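 active means signal rise of 40% or more at 20 µM, treated as a fluorescence artifact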
# Apaf1 inh interf: counter-screen for Apaf-1 inhibitors: fluorescence interference, dose response; shares compounds with Apaf-1 inh; fluorescence interference counterscreen, Apaf-1 assay format; IC50, µM; 460 tested, under 10 active; AID 588538; call rule not given here
# Numbers stand for hits; 0 = inactive; - = no result given.
SMILES,Mdm2 MdmX PPI,Apaf-1 inh,CHOP UPR activ,UBC13 polyUb,XBP1 UPR activ,Apaf-1 inh conf,Rh110 quench,others
C=C1C(=O)O[C@H]2[C@H]1[C@H](OC(=O)CC(=O)O[C@@H]1C[C@@H](C)[C@@H]3C=CC(=O)[C@@]3(C)[C@H]3OC(=O)C(=C)[C@H]13)C[C@@H](C)[C@H]1C=CC(=O)[C@]12C,0,0,0,0,0,-,-,
COc1ccc(P2(=O)Nc3ccccc3N2)cc1,0,48.9,0,0,0,0,0,
OC1(c2ccccc2F)CC2CCC(C1)N2CCN1CCOCC1 (configuration not stated),0,0,0,0,0,-,-,
CCN(CCO)c1ccc(N=Cc2c(O)n(C)c(=S)[nH]c2=O)cc1,0,51.2,0,0,0,0,0,
Cc1ccc2c(c1)C1CN(C)CCC1N2C(=O)c1cccnc1Cl (configuration not stated),0,0,0,0,0,-,-,
COCCCn1c(N)c(C(=O)OCCOC)c2nc3ccccc3nc21,0,95.0,0,0,0,0,0,
CCCN1CCc2cccc3c2[C@H]1Cc1ccc(O)c(O)c1-3,0,52.8,0,0,0,0,0,
O=c1cc(C2CCNCC2)[nH][nH]1,0,58.0,0,0,0,0,0,
COCCOC(=O)c1c(N)n(Cc2ccco2)c2nc3ccccc3nc12,0,0,0,0,0,-,-,
COCCNC(=O)c1c(N)n(CCC(C)C)c2nc3ccccc3nc12,0,82.1,0,0,0,0,0,
CCN(CC)c1ccc(N=Cc2c(O)n(-c3cc(OC)ccc3OC)c(=O)[nH]c2=O)cc1,0,48.5,0,0,0,0,0,
CC(C)CCn1c(N)c(C(=O)NCc2cccs2)c2nc3ccccc3nc21,0,89.3,0,0,0,0,0,
COc1cc2c(cc1OC)-c1c(OC)c(OC)cc3c1[C@H](C2)N(C)CC3,0,94.5,0,0,0,96.3,0,Apaf1 inh interf=0
CC(C)CCNC(=O)c1c(N)n(Cc2ccc3c(c2)OCO3)c2nc3ccccc3nc12,0,89.6,0,0,0,0,0,
c1ccc(OCC2CO2)cc1 (configuration not stated),0,0,0,0,0,-,-,
C/C(=N\N1CCCCCC1)c1c(O)n(-c2ccccc2C)c(=O)[nH]c1=O,0,0,0,0,0,-,-,
COC(=O)C1=C(c2cccc(OCc3ccccc3)c2)C[C@@H]2CC[C@H]1N2C(=O)NCc1cc(C)oc1C(F)(F)F,0,0,0,0,0,-,-,
CC(c1ccc(F)cc1)n1cc(C(=O)NCc2ccc3c(c2)OCO3)nn1 (configuration not stated),0,0,0,0,0,-,-,
COC(=O)C1=C(c2ccc(Cl)c(C(F)(F)F)c2)C[C@@H]2CC[C@H]1N2C(=O)NC1CCCCC1,0,0,0,0,0,-,-,
COc1cccc(CCNCc2ccc(SC)cc2)c1,0,0,0,0,0,-,-,
CCC(CO)NC(=O)C1C=C2c3cccc4[nH]cc(c34)CC2N(C)C1 (configuration not stated),0,0,0,0,0,-,-,
CCCNC(=O)c1c(N)n(Cc2ccc3c(c2)OCO3)c2nc3ccccc3nc12,0,83.4,0,0,0,0,0,
CCOC(=O)c1c(NS(=O)(=O)c2ccccc2)n(CCCOC)c2nc3ccccc3nc12,0,96.5,0,0,0,76.4,0,Apaf1 inh interf=0
CC(C)OCCCNC(=O)c1c(N)n(Cc2cccs2)c2nc3ccccc3nc12,0,95.3,0,0,0,0,0,
CN1CCc2nc(SCc3cccc(Br)c3)c(C#N)cc2C1,0,0,0,0,0,-,-,
COCCOC(=O)c1c(N)n(Cc2ccc(OC)cc2)c2nc3ccccc3nc12,0,65.7,0,0,0,0,0,
